# Experimental data reported in BindingDB's records for doi:10.1021/jm00111a027 (Merck Sharp & Dohme Research Laboratories, 1991).
# Residues, ends and D or L forms follow the SMILES beside them. *: point of attachment. X10 = CCCOC[C@H](CC(C)C)N*
# Molecular target: Gastrin-releasing peptide receptor (Mus musculus, UniProt P21729)
# Assay: Compound was evaluated for mitogenic inhibition against Swiss 3T3 murine fibroblast cells.
# Summary of the method: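 Swiss 3T3 monolayers grown to confluence, then serum-starved in serum-free DMEM for 48 h. Antagonist added together with 3 nM N-acetyl-GRP-20-27 amide and 23 nM [3H]thymidine. After a further 48 h, cells detached with trypsin/5 mM EDTA and filter-harvested; [3H]thymidine uptake measured. IC50 is the mean of at least two independent experiments.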
# Chain of Gastrin-releasing peptide receptor (P21729 whole entry): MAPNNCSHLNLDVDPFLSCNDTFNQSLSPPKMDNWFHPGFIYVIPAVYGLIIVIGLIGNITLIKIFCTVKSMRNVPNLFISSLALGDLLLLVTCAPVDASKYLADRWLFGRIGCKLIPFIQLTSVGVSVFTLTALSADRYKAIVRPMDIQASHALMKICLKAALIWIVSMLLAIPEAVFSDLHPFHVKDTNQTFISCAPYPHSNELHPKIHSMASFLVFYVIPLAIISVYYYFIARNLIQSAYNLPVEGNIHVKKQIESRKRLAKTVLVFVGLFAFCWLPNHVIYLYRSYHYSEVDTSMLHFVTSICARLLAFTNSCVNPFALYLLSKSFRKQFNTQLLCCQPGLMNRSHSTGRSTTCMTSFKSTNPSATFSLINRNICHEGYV
smiles,measurement,value
CCCOC[C@H](CC(C)C)NC(=O)[C@H](Cc1c[nH]cn1)NC(=O)CNC(=O)[C@@H](NC(=O)[C@H](C)NC(=O)[C@H](Cc1c[nH]c2ccccc12)NC(=O)[C@H](Cc1c[nH]cn1)NC(C)=O)C(C)C [2-{2-[2-[2-Acetylamino-3-(3H-imidazol-4-yl)-propionylamino]-3-(1H-indol-3-yl)-propionylamino]-propionylamino}-N-{[2-(3H-imidazol-4-yl)-1-(3-methyl-1-propoxymethyl-butylcarbamoyl)-ethylcarbamoyl]-methyl}-3-methyl-butyramide] (Ac-HWAVGH-X10),IC50,18 nM
